Source: ChEMBL document CHEMBL4184147, “Polyphenolic Phytochemicals in Cancer Prevention and Therapy: Bioavailability versus Bioefficacy” (J Med Chem, 2017)

Key:
[1] = Plasma concentration in mouse at 100 mg/kg, po at 60 mins by LC-MS/MS method; type: ADME, organism-based
Method in brief: (§1)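 For IV dosing, compound dissolved in DMSO:ethanol (2:1), total volume no more than 30 μL. For oral dosing, compound given in a self-microemulsifying delivery system (60% surfactant, emulsifier OP:Cremophor EL 1:1; 30% PEG 400; 10% ethyl oleate), total volume no more than 100 μL. Plasma levels measured by previously described methods.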

LN-229 [2] = assay: Cytotoxicity against human LN229 cells assessed as decrease in cell viability after 48 hrs by trypan blue exclusion and LDH release; settings: LN-229, 48 h
U-87 MG [3] = assay: Cytotoxicity against human U87 cells assessed as cell viability at 34 uM after 48 hrs by MTT assay; type: functional, U-87MG ATCC; settings: read-out: Activity
T47D [4] = assay: Cytotoxicity against human T47D cells assessed as cell viability at 34 uM after 48 hrs by MTT assay; type: functional; settings: read-out: Activity
A549 [5] = assay: Cytotoxicity against human A549 cells assessed as decrease in cell viability after 48 hrs by trypan blue exclusion and LDH release; settings: A549, 48 h
[6] = Plasma concentration in mouse at 10 mg/kg, iv at 120 mins by LC-MS/MS method; type: ADME, organism-based; method in brief: as §1
BXPC-3 [7] = assay: Cytotoxicity against human BxPC3 cells assessed as cell viability at 34 uM after 48 hrs by MTT assay; type: functional; settings: BXPC-3, 48 h, read-out: Activity
[8] = Tmax in mouse at 100 mg/kg, po by HPLC method; type: ADME, organism-based; settings: in vivo
Method in brief: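 Given orally in a self-microemulsifying delivery system (60% surfactant, emulsifier OP:Cremophor EL 1:1; 30% PEG 400 cosurfactant; 10% ethyl oleate oil), total volume no more than 100 μL. Plasma levels measured by previously described methods.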

U-87 MG [9] = assay: Cytotoxicity against human U87 cells assessed as decrease in cell viability after 48 hrs by trypan blue exclusion and LDH release
SK-MEL-2 [10] = assay: Cytotoxicity against human SK-MEL-2 cells assessed as cell viability at 34 uM after 48 hrs by MTT assay; type: functional; settings: SK-MEL-2, 48 h, read-out: Activity
COLO 201 [11] = assay: Cytotoxicity against human COLO201 cells assessed as cell viability at 34 uM after 48 hrs by trypan blue exclusion and LDH release; settings: COLO 201, 48 h
MDA-MB-231 [12] = assay: Cytotoxicity against human MDA-MB-231 cells assessed as cell viability at 34 uM after 48 hrs by MTT assay; type: functional; settings: MDA-MB-231, 48 h, read-out: Activity
[13] = Cmax in mouse at 100 mg/kg, po by HPLC method; type: ADME, organism-based; design: dose 100 mg/kg, route oral; settings: in vivo
Method in brief: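 For oral dosing, polyphenol was dissolved in a self-microemulsifying delivery system: 60% surfactant (emulsifier OP:Cremophor EL 1:1), 30% cosurfactant (PEG 400) and 10% oil (ethyl oleate). Total volume given was never above 100 μL. Plasma levels were quantified by previously described methods.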

SK-MEL-2 [14] = assay: Cytotoxicity against human SK-MEL-2 cells assessed as decrease in cell viability after 48 hrs by MTT assay; type: functional, cell-based; settings: SK-MEL-2, 48 h
[15] = Plasma concentration in mouse at 10 mg/kg, iv at 60 mins by LC-MS/MS method; type: ADME, organism-based; method in brief: as §1
MDA-MB-231 [16] = assay: Cytotoxicity against human MDA-MB-231 cells assessed as decrease in cell viability after 48 hrs by trypan blue exclusion and LDH release; settings: MDA-MB-231, 48 h
HT-29 [17] = assay: Cytotoxicity against human HT-29 cells assessed as decrease in cell viability at 20 uM after 48 hrs by SRB method relative to control; type: functional
PANC-1 [18] = assay: Cytotoxicity against human PANC1 cells assessed as cell viability at 34 uM after 48 hrs by MTT assay; type: functional; settings: PANC-1, 48 h, read-out: Activity
A-375 = assay: Cytotoxicity against human A375 cells assessed as decrease in cell viability at 20 uM after 48 hrs by SRB method relative to control; type: functional
[19] = Cytotoxicity against human MML1 cells assessed as decrease in cell viability after 48 hrs by MTT assay; type: functional, cell-based
LN-229 [20] = assay: Cytotoxicity against human LN229 cells assessed as cell viability at 34 uM after 48 hrs by MTT assay; type: functional; settings: LN-229, 48 h, read-out: Activity
[21] = Cmax in mouse at 10 mg/kg, iv by LC-MS/MS method; type: ADME, organism-based; design: dose 10 mg/kg, route intravenous; settings: in vivo
Method in brief: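 Mouse iv dosing used polyphenol dissolved in DMSO:ethanol (2:1), with total injected volume never above 30 μL. Plasma levels were measured by previously described methods.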

COLO 201 [22] = assay: Cytotoxicity against human COLO201 cells assessed as decrease in cell viability after 48 hrs by trypan blue exclusion and LDH release; settings: COLO 201, 48 h
[23] = Cytotoxicity against human MML1 cells assessed as cell viability at 34 uM after 48 hrs by MTT assay; type: functional; settings: read-out: Activity
A549 [24] = assay: Cytotoxicity against human A549 cells assessed as decrease in cell viability at 20 uM after 48 hrs by SRB method relative to control; type: functional
MCF7 = assay: Cytotoxicity against human MCF7 cells assessed as decrease in cell viability at 20 uM after 48 hrs by SRB method relative to control; type: functional
HT-29 [25] = assay: Cytotoxicity against human HT-29 cells assessed as decrease in cell viability after 48 hrs by trypan blue exclusion and LDH release; settings: HT-29, 48 h
HT-29 [26] = assay: Cytotoxicity against human HT-29 cells assessed as cell viability at 34 uM after 48 hrs by MTT assay; type: functional; settings: HT-29, 48 h, read-out: Activity
A549 [27] = assay: Cytotoxicity against human A549 cells assessed as cell viability at 34 uM after 48 hrs by trypan blue exclusion and LDH release; settings: A549, 48 h
BXPC-3 [28] = assay: Cytotoxicity against human BxPC3 cells assessed as decrease in cell viability after 48 hrs by MTT assay; type: functional, cell-based; settings: BXPC-3, 48 h
T47D [29] = assay: Cytotoxicity against human T47D cells assessed as decrease in cell viability after 48 hrs by trypan blue exclusion and LDH release
NCI-H460 [30] = assay: Cytotoxicity against human NCI-H460 cells assessed as cell viability at 34 uM after 48 hrs by trypan blue exclusion and LDH release; settings: NCI-H460, 48 h
NCI-H460 [31] = assay: Cytotoxicity against human NCI-H460 cells assessed as decrease in cell viability after 48 hrs by MTT assay; type: functional, cell-based; settings: NCI-H460, 48 h
[32] = Tmax in mouse at 10 mg/kg, iv by LC-MS/MS method; type: ADME, organism-based; settings: in vivo; method in brief: as §1
PANC-1 [33] = assay: Cytotoxicity against human PANC1 cells assessed as decrease in cell viability after 48 hrs by MTT assay; type: functional, cell-based; settings: PANC-1, 48 h
HT-29 [34] = assay: Cytotoxicity against human HT-29 cells assessed as cell viability at 14 uM after 48 hrs by MTT assay; type: functional; settings: HT-29, 48 h, read-out: Activity
COLO 201 [35] = assay: Cytotoxicity against human COLO201 cells assessed as cell viability at 14 uM after 48 hrs by MTT assay; type: functional; settings: COLO 201, 48 h, read-out: Activity
T47D [36] = assay: Cytotoxicity against human T47D cells assessed as cell viability at 14 uM after 48 hrs by MTT assay; type: functional; settings: read-out: Activity
MDA-MB-231 [37] = assay: Cytotoxicity against human MDA-MB-231 cells assessed as cell viability at 14 uM after 48 hrs by MTT assay; type: functional; settings: MDA-MB-231, 48 h, read-out: Activity
U-87 MG [38] = assay: Cytotoxicity against human U87 cells assessed as cell viability at 14 uM after 48 hrs by MTT assay; type: functional, U-87MG ATCC; settings: read-out: Activity
Homo sapiens = assay: Renal toxicity in patient assessed as decrease in glomerular flow rate at 1400 mg/m'2, iv administered as bolus dose measured after 24 hrs relative to control; type: organism-based; design: scale not given: the % may be the effect or the level left; settings: in vivo
BXPC-3 [39] = assay: Cytotoxicity against human BxPC3 cells assessed as cell viability at 14 uM after 48 hrs by MTT assay; type: functional; settings: BXPC-3, 48 h, read-out: Activity
A549 [40] = assay: Cytotoxicity against human A549 cells assessed as cell viability at 14 uM after 48 hrs by MTT assay; type: functional; settings: A549, 48 h, read-out: Activity
SK-MEL-2 [41] = assay: Cytotoxicity against human SK-MEL-2 cells assessed as cell viability at 14 uM after 48 hrs by MTT assay; type: functional; settings: SK-MEL-2, 48 h, read-out: Activity
NCI-H460 [42] = assay: Cytotoxicity against human NCI-H460 cells assessed as cell viability at 14 uM after 48 hrs by MTT assay; type: functional; settings: NCI-H460, 48 h, read-out: Activity
LN-229 [43] = assay: Cytotoxicity against human LN229 cells assessed as cell viability at 14 uM after 48 hrs by MTT assay; type: functional; settings: LN-229, 48 h, read-out: Activity
PANC-1 [44] = assay: Cytotoxicity against human PANC1 cells assessed as cell viability at 14 uM after 48 hrs by MTT assay; type: functional; settings: PANC-1, 48 h, read-out: Activity
[45] = Cytotoxicity against human MML1 cells assessed as cell viability at 14 uM after 48 hrs by MTT assay; type: functional; settings: read-out: Activity

SMILES | concentration at 1 h [1] | IC50 (LN-229 [2]) | IC50 (A549 [5]) | Tmax [8] | IC50 (U-87 MG [9]) | Cmax [13] | IC50 (SK-MEL-2 [14]) | concentration at 1 h [15] | IC50 (MDA-MB-231 [16]) | IC50 [19] | Cmax [21] | IC50 (COLO 201 [22]) | IC50 (HT-29 [25]) | IC50 (BXPC-3 [28]) | IC50 (T47D [29]) | IC50 (NCI-H460 [31]) | Tmax [32] | IC50 (PANC-1 [33]) | further results
COc1cc(/C=C/c2ccc(O)cc2)cc(OC)c1 [PTEROSTILBENE] | < 1 µM | 14 µM | 26 µM | 10 min | 34 µM | 25 µM | 17 µM | 15 µM | 63 µM | 17 µM | 67 µM | 29 µM | 28 µM | 31 µM | 35 µM | 17 µM | 5 min | 50 µM | viability at 34 µM (U-87 MG [3]): 103%; viability at 34 µM (T47D [4]): 91%; concentration at 2 h [6]: < 1 µM; viability at 34 µM (BXPC-3 [7]): 97%; viability at 34 µM (SK-MEL-2 [10]): 85%; viability at 34 µM (COLO 201 [11]): 95%; viability at 34 µM (MDA-MB-231 [12]): 90%; Activity (HT-29 [17]): 10%; viability at 34 µM (PANC-1 [18]): 94%; Activity (A-375): 30%; viability at 34 µM (LN-229 [20]): 98%; viability at 34 µM [23]: 87%; Activity (A549 [24]): 40%; Activity (MCF7): 25%; viability at 34 µM (HT-29 [26]): 96%; viability at 34 µM (A549 [27]): 81%; viability at 34 µM (NCI-H460 [30]): 83%
O=c1c(O)c(-c2ccc(O)c(O)c2)oc2cc(O)cc(O)c12 [QUERCETIN] | < 1 µM | 12 µM | 13 µM | 15 min | 23 µM | 8 µM | 12 µM | < 1 µM | 20 µM | 15 µM | 27 µM | 19 µM | 18 µM | 16 µM | 11 µM | 12 µM | 5 min | 62 µM | viability at 14 µM (HT-29 [34]): 94%; viability at 14 µM (COLO 201 [35]): 101%; viability at 14 µM (T47D [36]): 100%; viability at 14 µM (MDA-MB-231 [37]): 103%; viability at 14 µM (U-87 MG [38]): 97%; Activity (Homo sapiens): 20%; viability at 14 µM (BXPC-3 [39]): 96%; viability at 14 µM (A549 [40]): 104%; viability at 14 µM (SK-MEL-2 [41]): 97%; viability at 14 µM (NCI-H460 [42]): 95%; viability at 14 µM (LN-229 [43]): 106%; viability at 14 µM (PANC-1 [44]): 102%; viability at 14 µM [45]: 103%
